Screening results from PubChem.
Most compounds without a hit are left out; they make up all but 2.6% or so of the library.
F508del corr: CFTR F508del correction in bronchial cells | CFBE cells, YFP halide quenching; stimulated with forskolin plus potentiator P3; % fluorescence drop versus neutral controls | activity (quench increase), % at 7.58 µM | 0.36% of 350,000 active | AID 720511;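 active = mean added fluorescence quench of at least 8% versus neutral control, with both replicates also reaching 8%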;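 also: cells transiently co-express mutant CFTR-F508del with the halide-sensitive YFP; corrector assay measuring rescue of mutant channel to the surface after 24 h compound exposure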
INS-1E GSIS act: primary screen for activators of insulin secretion dependent on glucose, INS-1E cells, GLuc reporter luminescence. INS-1E GLuc reporter insulin secretion, 2-3 h. activation, % at 16.6 µM. 0.61% of 370,000 active. AID 743287;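 active = lowest replicate activation of at least 40%, so every replicate reaches that level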;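 also: 0% = median of neutral control wells and 100% = median of IBMX positive control wells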
miR-122 sensor: inhibitors of miR-122 in Huh7 cells; Huh7 miR-122 Renilla luciferase sensor, 48 h; neutral wells = 0, positive control = 100; activation (reporter increase), % at 12.5 µM; 0.3% of 340,000 active;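 active = mean replicate activation score at least 90 and every replicate individually at or above 90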;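 also: higher luciferase means less miR-122 activity so hits act as miR-122 inhibitors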
E-sel inducer: E-selectin induction on HUVECs; 0.37% of 260,000 active; HUVEC E-selectin immunofluorescence imaging; normalized: neutral wells 0, TNF-alpha wells 100; AID 686992; activation, % at 7.58 µM;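 active = mean E-selectin-positive cell signal at least 10% of the positive control, reached in at least 60% of replicates, without over 20% cell loss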
Target sequence (P16581 whole entry, looked up): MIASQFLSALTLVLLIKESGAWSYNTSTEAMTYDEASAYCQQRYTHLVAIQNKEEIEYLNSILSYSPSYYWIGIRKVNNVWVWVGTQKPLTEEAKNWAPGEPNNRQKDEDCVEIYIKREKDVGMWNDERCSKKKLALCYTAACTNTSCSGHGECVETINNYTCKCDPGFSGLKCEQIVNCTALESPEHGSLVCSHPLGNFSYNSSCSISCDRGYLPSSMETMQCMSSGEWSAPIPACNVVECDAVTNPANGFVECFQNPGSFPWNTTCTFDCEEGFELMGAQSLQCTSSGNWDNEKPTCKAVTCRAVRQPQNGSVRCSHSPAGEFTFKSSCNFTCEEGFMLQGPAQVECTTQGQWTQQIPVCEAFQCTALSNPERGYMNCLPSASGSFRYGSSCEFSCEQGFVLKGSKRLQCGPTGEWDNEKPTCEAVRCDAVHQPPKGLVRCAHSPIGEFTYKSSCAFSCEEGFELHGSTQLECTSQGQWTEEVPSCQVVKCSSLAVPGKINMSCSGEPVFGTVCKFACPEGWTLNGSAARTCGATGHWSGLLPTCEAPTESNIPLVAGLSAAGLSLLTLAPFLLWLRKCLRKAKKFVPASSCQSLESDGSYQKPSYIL
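material = human umbilical vein endothelial cells (HUVEC), E-selectin induction | quantity = 3,000 cells/well | medium = EGM-2 growth medium on 0.1% gelatin-coated wells | technique = immunofluorescence imaging | read-out basis = % PE-positive cells | control set = TNF-alpha positive control, DMSO neutral control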
ERAP1 HTS inh: blocks human ERAP1 aminopeptidase activity; Q9NZ08; recombinant ERAP1, Leu-AMC fluorescence, 60 min; inhibition, % at 10.7 µM; 0.15% of 340,000 active;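 active = mean replicate inhibition of at least 30%, or all replicates individually reaching that 30% level; inactive = mean below 30% and not every replicate reaching it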;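 also: 0% = neutral control wells and 100% = L-leucinethiol positive control wells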
DENV2 CPE: inhibitors of DENV2 cytopathic effect. DENV2-infected cells, cytopathic effect rescue, plate reader. CPE inhibition, % at 9.99 µM. 1.7% of 350,000 active. AID 651640; in the data active = CPE inhibition above about 20%, passing the limit was not always enough; tested in BHK-21 cells;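 also: 0% = median of neutral control wells and 100% = median of positive control wells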
* marks the source's active call; other numbers are inactive results; / = no result given; [ ] = dose if it differs, or a comment.

SMILES | F508del corr | INS-1E GSIS act | miR-122 sensor | E-sel inducer | ERAP1 HTS inh | DENV2 CPE
COc1cccc(C(=O)Nc2ccc3c(c2)C(=O)N(C)C[C@H](OC)[C@@H](C)CN(C(=O)C2CCCC2)[C@@H](C)CO3)c1 | -1.7 | -25.1 | 4.9[16.7 µM] | -0.1 | 0.4 | -5.2
CC(C)CNC(=O)C1(N2C(=O)c3ccccc3C2=O)CCCC1 | / | / | -10.6 | / | / | /
CN1C(=O)c2cc(NC(=O)Nc3ccccc3Cl)ccc2OC[C@H]2O[C@H](CC(=O)O)CC[C@@H]21 | 0.3 | 11.6 | -33.3[16.7 µM] | 0.1 | / | -1.1
COc1ccc(CNC(=O)C[C@H]2C=C[C@H](NC(=O)c3ccc4c(c3)OCO4)[C@H](CO)O2)cc1 | 1.9 | 6.2 | / | -0.2 | 1.9 | 60.8*
C[C@@H]1CN([C@@H](C)CO)C(=O)c2cc(C#CC3(O)CCCC3)cnc2O[C@H]1CN(C)C(=O)CC1CC1 | -2.4 | 8.6 | -7.0[16.7 µM] | -0.7 | -2.9 | -5.6
CCc1nc(SCC(=O)Nc2ccccc2C)n[nH]1 | 0.5 | 1.0 | / | 0.0 | 0.1 | 5.4
O=C(C[C@@H]1CC[C@@H](NC(=O)C2CCC2)[C@@H](CO)O1)NC1CCC1 | 0.6 | 3.0 | -6.6[16.7 µM] | -0.8 | -2.7 | -7.1
CCC(=O)Nc1ccc2c(c1)OC[C@@H](C)N(CC1CCCCC1)C[C@@H](C)[C@H](OC)CN(C)C2=O | / | -6.2 | / | / | / | /
CCC(=O)N1CC2(C1)CN(Cc1cc(F)ccc1F)[C@@H](CO)c1c2c2ccc(OC)cc2n1C | / | -12.7 | / | / | / | /
CCNC(=O)N(C)C[C@H]1N[C@@](CC)(C(=O)OC)[C@H]2C(=O)N(Cc3ccccc3)C(=O)[C@@H]12 | -0.8 | 13.3 | -4.3 | / | -5.4 | 28.6*
CCC(=O)Nc1nnc(/C=C/c2ccc(OC)cc2)s1 | 5.7 | -1.6 | / | / | / | 57.7*
COc1ccc2c3c([nH]c2c1)[C@H](CO)N(C(C)=O)CC31CN(C(=O)c2cccc(F)c2)C1 | 1.1 | 30.9 | / | -0.4 | / | 83.5*
C[C@H]1CN([C@@H](C)CO)C(=O)c2cccc(NC(=O)c3ccncc3)c2O[C@@H]1CN(C)S(=O)(=O)c1cn(C)cn1 | -1.3 | -0.1 | -1.5[16.7 µM] | -1.6 | 0.8 | -2.3
Cc1nc(N2CCN(c3ccccn3)CC2)c2c(C)c(C(=O)Nc3ccc(F)cc3Cl)sc2n1 | -2.6 | 0.8 | -4.4 | 43.5* | 8.8 | -2.8
CCN(CCO)Cc1csc2ccccc12 | -3.0 | 8.3 | / | / | 4.6 | -16.5
COc1cccc(S(=O)(=O)N(C)C[C@@H]2Oc3cc(C4=CCCC4)ccc3S(=O)(=O)N([C@H](C)CO)C[C@H]2C)c1 | 10.7* | -0.3 | 11.0[16.7 µM] | -0.2 | 1.2 | 55.1*
COc1ccc(OC2C(=O)N(Cc3ccc(F)cc3)C2c2cc(OC)c(OC)c(OC)c2)cc1 (stereo unspecified) | / | 3.7 | / | / | / | /
Cc1ccc(C)c(NC(=O)CSc2nc3c(c(=O)n2C)SC(C)C3)c1 (stereo unspecified) | 8.7* | -1.7 | 3.6 | -0.3 | 0.1 | -2.1
O=C(NCc1nc2ccccc2[nH]1)C1=C[C@H](c2ccc(C(F)(F)F)cc2)C[C@H](OCCCCO)O1 | -2.5 | -22.3 | -2.8 | 0.5 | -1.7 | 21.3*
O=C(c1ccc(NC2=NC3CS(=O)(=O)CC3S2)cc1)N1CCN(c2ccc([N+](=O)[O-])cc2)CC1 (stereo unspecified) | -0.3 | -8.9 | -0.3 | / | 4.6 | 38.6*
Cc1noc(C)c1NC(=O)N(C)C[C@@H]1OCCCC[C@@H](C)Oc2ccc(NC(=O)Nc3ccccc3)cc2C(=O)N([C@@H](C)CO)C[C@@H]1C | -0.9 | 5.6 | 14.2[16.7 µM] | -0.1 | / | -0.6
OC[C@@H]1[C@@H](c2ccccc2)C2(CN(Cc3nccs3)C2)N1CCC(F)(F)F | -2.5 | -12.4 | / | -0.1 | 5.8 | -0.4
CCCC(=O)Nc1nc(C)c(-c2csc(Nc3cc(OC)ccc3OC)n2)s1 | 3.2 | -4.8 | -8.1 | -0.2 | -0.7 | -8.6
Cc1cccc(NC(=O)C2CCCN2C(=O)OCC(C)C)c1 (stereo unspecified) | / | / | 0.4 | / | / | /
CCSc1ccc(-c2nn(-c3ccccc3)cc2/C=C(/C#N)C(=O)NC)cc1 | / | 64.7* | 23.5 | / | / | /
SMILES | F508del corr | INS-1E GSIS act | miR-122 sensor | E-sel inducer | ERAP1 HTS inh | DENV2 CPE
C[C@H](CO)N1C[C@H](C)[C@@H](CN(C)C(=O)C2CCCCC2)Oc2ncc(C#CC3CCCCC3)cc2C1=O | / | 2.2 | / | / | / | /
NNC(=O)c1cc(-c2cccs2)nc2ccccc12 | -2.7 | 6.3 | / | 3.1 | / | /
COc1ccc(N/C=C/C(=O)c2ccc(Cl)cc2)cc1 | / | 112* | / | / | / | /
COc1ccccc1CN1CC(C(=O)N(C)CCCn2nc(C)cc2C)CCC1=O (stereo unspecified) | 0.4 | 7.9 | -1.4 | 0.0 | -0.9 | 51.5*
Cc1ccc(-n2ncc3c(=O)[nH]c(SCC(=O)N4CCC(C)CC4)nc32)cc1C | -1.2 | / | -3.9 | -1.6 | 2.3 | -2.4
Cc1cc(C)nc(N/N=C/C2=C(O)CC(c3ccccc3)CC2=O)n1 (stereo unspecified) | 2.4 | / | / | 9.8 | / | 31.9*
COc1ccc(OC)c(NC(=O)NNS(=O)(=O)c2ccc(C)cc2C)c1 | 1.5 | / | -8.1 | -1.3 | -0.2 | 23.4*
COc1ccc(C(=O)NCc2nnc(SCC(=O)NC3CCCCC3)n2C)cc1 | -1.6 | 13.1 | -5.3 | / | 30.0* | -0.5
COCC(=O)N1CCC2(CC1)CN(C(=O)COC)[C@@H](CO)c1c2c2ccc(OC)cc2n1C | 0.5 | 25.6 | / | -0.3 | / | -12.3
CCCn1nc(NC(=O)C(C)(C)C)c2cc3cc(OC)ccc3nc21 | -2.0 | 15.4 | 5.8 | / | -6.5 | -4.0
CO[C@@H]1CN(C)C(=O)c2ccc(NS(=O)(=O)CC(F)(F)F)cc2OC[C@@H](C)N(C(=O)c2ccc3c(c2)OCO3)C[C@H]1C | -0.5 | -0.4 | / | 3.6 | -0.2 | -9.6
CC(=O)N1[C@H](CO)[C@H](c2ccccc2)C12CN(Cc1nccs1)C2 | -2.2 | -4.1 | / | -0.3 | -3.0 | 10.0
CC(=O)NC(c1ccc2ccccc2c1)c1ccc2cccnc2c1O (stereo unspecified) | 13.1* | 4.2 | / | 0.4 | -1.5 | -2.8
CC(C)CC#Cc1ccc([C@@H]2[C@@H](CO)N3C(=O)CN(C(=O)c4ccc5c(c4)OCO5)C[C@@H]23)cc1 | / | -11.6 | / | / | / | /
CCOc1ccccc1OCCC(=O)NNC(=O)Cn1nc(C)cc1C | -1.9 | 52.7* | -0.9 | 2.3 | -1.5 | -1.7
COc1ccc(S(=O)(=O)Nc2ccc3c(c2)C(=O)N([C@@H](C)CO)C[C@@H](C)[C@@H](CN(C)Cc2ccncc2)OCCCC[C@H](C)O3)cc1 | -3.1 | -18.9 | 11.5[16.7 µM] | 0.3 | 0.6 | 36.5*
